Experimental data: paper PMC7114209 (Antiviral Research, 2008)

Key:
[1] = Cell growth and viability assay; format: cell-based; conditions: human, Raji cells, CC50, cytotoxic concentration that decreased cell viability to 50% of untreated cells, MTT, mean ± S.D. of three experiments
How it was run: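 Raji cells (latently EBV-infected, non-producer) kept at 4–6 × 10^5 cells/ml in RPMI 1640 with 10% FCS, penicillin and streptomycin. Cells were seeded in 96-well plates and exposed to a range of test compound concentrations for 3 days. MTT was then added for 6 h at 37 °C and solubilised in 0.04 M HCl–isopropanol. Absorbance was read at 595 nm against 655 nm. CC50 is relative to the no-drug control.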

EBV DNA in P3HR-1 cells = conditions: ref Lin, 2003; cited from earlier work
EBV DNA in Raji cells = conditions: latently infected Raji cells, not superinfected; ref Lin, 2003; cited from earlier work

What does the source list for `CC1(C)[C@@H](O[C@H]2O[C@H](C(=O)O)[C@@H](O)[C@H](O)[C@H]2O[C@@H]2O[C@H](C(=O)O)[C@@H](O)[C@H](O)[C@H]2O)CC[C@]2(C)[C@H]3C(=O)C=C4[C@@H]5C[C@@](C)(C(=O)O)CC[C@]5(C)CC[C@@]4(C)[C@]3(C)CC[C@@H]12` [GL (18β-GL), Glycyrrhizic acid]?
CC50 at 3 days [1]: 4.5 ± 0.16 mM; effect on EBV DNA (EBV DNA in P3HR-1 cells): no effects; effect on EBV DNA (EBV DNA in Raji cells): no effects
